ChEMBL document CHEMBL1140884, “Oligodeoxyribonucleotide-based antagonists for Toll-like receptors 7 and 9” (2009)
Activity calls are given as the source filed them. No cut-off for these calls is given here.

How the values were obtained:
[1] = target: T1, Toll-like receptor 9 (Mus musculus) (UniProt Q9EQU3); test: Agonist activity at mouse TLR9 expressed in HEK293 cells assessed as activation of NF-kappaB at 10 ug/mL by SEAP reporter gene assay; assay type: functional, cell-based
T1 sequence (whole entry): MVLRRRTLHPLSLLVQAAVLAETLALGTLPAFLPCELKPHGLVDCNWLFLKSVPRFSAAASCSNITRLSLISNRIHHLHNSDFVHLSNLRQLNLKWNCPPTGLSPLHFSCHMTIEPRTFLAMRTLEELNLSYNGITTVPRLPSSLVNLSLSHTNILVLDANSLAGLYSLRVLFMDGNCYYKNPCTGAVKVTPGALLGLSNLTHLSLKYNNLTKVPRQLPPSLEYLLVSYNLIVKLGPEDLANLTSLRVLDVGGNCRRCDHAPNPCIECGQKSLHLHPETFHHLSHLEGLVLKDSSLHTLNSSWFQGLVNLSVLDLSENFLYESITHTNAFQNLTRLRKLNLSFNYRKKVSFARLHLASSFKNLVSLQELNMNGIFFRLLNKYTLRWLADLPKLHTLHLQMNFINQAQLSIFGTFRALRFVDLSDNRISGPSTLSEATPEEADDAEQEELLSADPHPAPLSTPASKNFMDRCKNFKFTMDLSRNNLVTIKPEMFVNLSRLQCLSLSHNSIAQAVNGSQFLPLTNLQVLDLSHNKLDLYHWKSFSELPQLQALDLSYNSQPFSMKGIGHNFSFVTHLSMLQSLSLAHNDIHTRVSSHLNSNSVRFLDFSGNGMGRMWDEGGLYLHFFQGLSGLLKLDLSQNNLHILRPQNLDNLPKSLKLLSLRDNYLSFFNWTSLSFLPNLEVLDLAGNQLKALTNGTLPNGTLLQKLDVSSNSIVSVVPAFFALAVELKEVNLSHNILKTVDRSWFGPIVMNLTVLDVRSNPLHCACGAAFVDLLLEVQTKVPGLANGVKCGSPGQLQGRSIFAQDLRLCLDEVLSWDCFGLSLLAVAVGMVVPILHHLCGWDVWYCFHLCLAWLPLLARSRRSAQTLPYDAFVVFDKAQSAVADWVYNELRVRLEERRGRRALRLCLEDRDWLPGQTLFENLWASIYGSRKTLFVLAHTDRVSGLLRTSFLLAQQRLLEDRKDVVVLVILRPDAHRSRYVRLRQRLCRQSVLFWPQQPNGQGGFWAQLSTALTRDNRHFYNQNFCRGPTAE
Method in brief: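 HEK293 cells stably expressing mouse TLR9 were transiently transfected with a SEAP reporter for 6 h. Compounds were added at 10 µg/mL for 18 h. SEAP was read with Quanti-Blue substrate and expressed as fold change in NF-κB activity.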

[2] = target: T1, Toll-like receptor 9 (Mus musculus); test: Agonist activity at TLR9 in mouse J774 cells assessed as of NF-kappaB activation; assay type: functional, cell-based
Method in brief: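 Murine J774 macrophages grown in DMEM with 10% FBS and plated at 5×10^6 cells/well. Nuclear extracts taken 1 h after agonist addition. NF-κB detected by EMSA on native polyacrylamide gels with autoradiography.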

[3] = target: T1, Toll-like receptor 9 (Mus musculus); test: Antagonist activity at TLR9 in mouse J774 cells assessed as inhibition of LPS-induced NF-kappaB activation treated 1 hr before LPS induction; assay type: functional, cell-based
Method in brief: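 J774 cells at 5×10^6 cells/well were preincubated with antagonist for 1 h. Agonist was then added: TLR9 agonist 1 µg/mL, an RNA-based TLR7/8 agonist, or LPS 100 ng/mL. Antagonist was used at 5–40 µg/mL or at the indicated agonist ratios. Nuclear extracts were taken 1 h after agonist and analysed by EMSA.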

[4] = target: T1, Toll-like receptor 9 (Mus musculus); test: Antagonist activity at TLR9 in mouse J774 cells assessed as inhibition of 5'-TCTGACRTTCT-X-TCTTRCAGTCT-3'-induced NF-kappaB activation pretreated for 30 mins; assay type: functional, cell-based
Method in brief: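 J774 cells received antagonist at 5, 10 or 20 µg/mL either 30 min before, together with, or 30 min after TLR9 agonist (1 µg/mL). Nuclear extracts were prepared 1 h after agonist addition and NF-κB was assessed by EMSA.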

Mus musculus [5] = test: Inhibition of 5'-TCTGACRTTCT-X-TCTTRCAGTCT-3'-induced IL12 production in C57BL/6 mouse at 10 mg/kg, sc; assay type: functional, organism-based; parameters: dose 10 mg/kg
Method in brief: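 C57BL/6 mice received antagonist or control 10 mg/kg sc, either with TLR9 agonist 0.25 mg/kg sc or up to 48 h before it. Serum IL-12 was measured 2 h after agonist. Two or three independent experiments; mean ± SEM, Student's t test versus PBS.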

Mus musculus [6] = test: Inhibition of 5'-TCTGACRTTCT-X-TCTTRCAGTCT-3'-induced IP10 production in C57BL/6 mouse treated 72 hrs before induction at 10 mg/kg, sc; assay type: functional; details: C57BL/6, sc, route subcutaneous
Method in brief: (§1)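 Female C57BL/6 mice (n=3) received antagonist 10 mg/kg sc in the right flank. After 72 h, TLR9 agonist 0.25 mg/kg sc was given in the left flank. Serum was taken 2 h after agonist and cytokines/chemokines were measured by Luminex multiplex assay. Representative of at least three experiments.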

Mus musculus [7] = test: Inhibition of 5'-TCTGACRTTCT-X-TCTTRCAGTCT-3'-induced IL6 production in C57BL/6 mouse treated 72 hrs before induction at 10 mg/kg, sc; assay type: functional; details: C57BL/6, sc, route subcutaneous; method in brief: as §1
Mus musculus [8] = test: Inhibition of 5'-UGCUGUUCUG-X-GUCUUGUCGU-5'-induced IP10 production in C57BL/6 mouse treated 72 hrs before induction at 10 mg/kg, sc; assay type: functional; details: C57BL/6, sc, route subcutaneous
Method in brief: (§2)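 Female C57BL/6 mice, 6-8 weeks, n = 3, given antagonist 10 mg/kg sc in the right flank. After 72 h, agonist given sc in the left flank: TLR7/8 RNA agonist at 50 mg/kg or TLR9 agonist at 0.25 mg/kg. Serum collected 2 h after agonist by retro-orbital bleeding; cytokines/chemokines by mouse 20-plex Luminex bead assay.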

Mus musculus [9] = test: Inhibition of 5'-UGCUGUUCUG-X-GUCUUGUCGU-5'-induced IL10 production in C57BL/6 mouse treated 72 hrs before induction at 10 mg/kg, sc; assay type: functional; details: C57BL/6, sc, route subcutaneous; method in brief: as §2
Mus musculus [10] = test: Inhibition of 5'-UGCUGUUCUG-X-GUCUUGUCGU-5'-induced MCP1 production in C57BL/6 mouse treated 72 hrs before induction at 10 mg/kg, sc; assay type: functional; details: C57BL/6, sc, route subcutaneous; method in brief: as §2
Mus musculus [11] = test: Inhibition of 5'-UGCUGUUCUG-X-GUCUUGUCGU-5'-induced MIG production in C57BL/6 mouse treated 72 hrs before induction at 10 mg/kg, sc; assay type: functional; details: C57BL/6, sc, route subcutaneous; method in brief: as §2
Mus musculus [12] = test: Inhibition of 5'-TCTGACRTTCT-X-TCTTRCAGTCT-3'-induced IL12 production in C57BL/6 mouse treated 72 hrs before induction at 10 mg/kg, sc; assay type: functional; details: C57BL/6, sc, route subcutaneous; method in brief: as §1
[13] = target: T1, Toll-like receptor 9 (Mus musculus); test: Antagonist activity at mouse TLR9 expressed in HEK293 cells assessed as inhibition of 5'-TCTGACRTTCT-X-TCTTRCAGTCT-3'-induced NF-kappaB activation pretreated for 1 hr in presence of increasing levels of 5'-TCTGACRTTCT-X-TCTTRCAGTCT-3'; assay type: functional, cell-based
Method in brief: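 In mouse TLR9-HEK293 cells with SEAP reporter, a fixed 10 µg/mL antagonist was combined with increasing TLR9 agonist concentrations for 18 h. Quanti-Blue SEAP read-out of NF-κB activity.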

Activity [1]: inactive
Activity [2]: inactive
Activity [3]: inactive
Activity [4]: Active
Activity [13]: inactive
Compound: CO[C@@H]1[C@H](OP(=O)(S)OC[C@H]2O[C@@H](n3ccc(N)nc3=O)C[C@@H]2OP(=O)(S)OC[C@H]2O[C@@H](n3ccc4c(=O)[nH]c(N)nc43)C[C@@H]2OP(=O)(S)OC[C@H]2O[C@@H](n3cc(C)c(=O)[nH]c3=O)C[C@@H]2OP(=O)(S)OC[C@H]2O[C@@H](n3cc(C)c(=O)[nH]c3=O)C[C@@H]2OP(=O)(S)OC[C@H]2O[C@@H](n3ccc(N)nc3=O)C[C@@H]2OP(=O)(S)OC[C@H]2O[C@@H](n3cc(C)c(=O)[nH]c3=O)C[C@@H]2OP(=O)(S)OC[C@H]2O[C@@H](n3ccc(N)nc3=O)C[C@@H]2OP(=O)(S)OC[C@H]2O[C@@H](n3cc(C)c(=O)[nH]c3=O)C[C@@H]2OP(=O)(S)OC[C@H]2O[C@@H](n3cnc4c(=O)[nH]c(N)nc43)C[C@@H]2OP(=O)(S)OC[C@H]2O[C@@H](n3cc(C)c(=O)[nH]c3=O)C[C@@H]2O)[C@@H](COP(=O)(S)O[C@H]2[C@@H](OC)[C@H](n3cnc4c(=O)[nH]c(N)nc43)O[C@@H]2COP(=O)(S)O[C@H]2C[C@H](n3cc(C)c(=O)[nH]c3=O)O[C@@H]2COP(=O)(S)O[C@H]2C[C@H](n3ccc(N)nc3=O)O[C@@H]2COP(=O)(S)O[C@H]2C[C@H](n3cc(C)c(=O)[nH]c3=O)O[C@@H]2COP(=O)(S)O[C@H]2C[C@H](n3cnc4c(N)ncnc43)O[C@@H]2COP(=O)(S)O[C@H]2C[C@H](n3cc(C)c(=O)[nH]c3=O)O[C@@H]2COP(=O)(S)O[C@@H]2C[C@@H](n3ccc(N)nc3=O)O[C@H]2CO)O[C@H]1n1cnc2c(N)ncnc21 (stereo partly drawn)
Activity (Mus musculus [5]): Active
inhibition in vivo at 10 mg/kg (Mus musculus [6]): ≥ 50%
inhibition in vivo at 10 mg/kg (Mus musculus [7]): ≥ 50%
inhibition in vivo at 10 mg/kg (Mus musculus [8]): ≥ 50%
inhibition in vivo at 10 mg/kg (Mus musculus [9]): ≥ 50%
inhibition in vivo at 10 mg/kg (Mus musculus [10]): ≥ 50%
inhibition in vivo at 10 mg/kg (Mus musculus [11]): ≥ 50%
inhibition in vivo at 10 mg/kg (Mus musculus [12]): ≥ 50%
